16 compounds from ChEMBL document CHEMBL1127017 can be followed below.

Where only a bound is given, the exact number is not on record here.

Assay [1] deals with T1, Progesterone receptor (Rattus norvegicus) (UniProt Q63449).
T1 sequence (whole entry): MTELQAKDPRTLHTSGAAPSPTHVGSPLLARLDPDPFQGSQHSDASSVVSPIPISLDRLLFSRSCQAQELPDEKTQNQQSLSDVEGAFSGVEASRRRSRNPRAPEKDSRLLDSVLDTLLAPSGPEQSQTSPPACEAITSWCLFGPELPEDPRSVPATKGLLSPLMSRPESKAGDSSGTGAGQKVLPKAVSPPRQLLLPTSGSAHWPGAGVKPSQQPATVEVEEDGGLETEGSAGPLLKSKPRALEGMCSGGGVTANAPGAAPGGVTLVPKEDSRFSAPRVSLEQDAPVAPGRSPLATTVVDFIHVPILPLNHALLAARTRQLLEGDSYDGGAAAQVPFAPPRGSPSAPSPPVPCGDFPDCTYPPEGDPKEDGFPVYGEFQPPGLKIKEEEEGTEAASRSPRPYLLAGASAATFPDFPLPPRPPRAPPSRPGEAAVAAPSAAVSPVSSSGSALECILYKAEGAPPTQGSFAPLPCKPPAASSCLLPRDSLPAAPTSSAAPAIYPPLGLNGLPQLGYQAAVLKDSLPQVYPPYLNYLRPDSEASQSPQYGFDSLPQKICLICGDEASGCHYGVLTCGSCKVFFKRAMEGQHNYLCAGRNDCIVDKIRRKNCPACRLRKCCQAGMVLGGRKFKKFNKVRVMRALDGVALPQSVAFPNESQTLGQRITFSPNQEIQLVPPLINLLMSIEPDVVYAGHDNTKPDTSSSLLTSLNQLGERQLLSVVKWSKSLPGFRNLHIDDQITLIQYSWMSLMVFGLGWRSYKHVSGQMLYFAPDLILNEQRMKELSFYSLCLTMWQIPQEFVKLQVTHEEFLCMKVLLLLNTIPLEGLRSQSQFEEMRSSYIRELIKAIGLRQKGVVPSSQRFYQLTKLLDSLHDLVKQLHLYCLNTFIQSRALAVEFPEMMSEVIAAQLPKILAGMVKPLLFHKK
Kind of assay: Relative binding affinity for progesterone receptor in a competitive radiometric binding assay relative to the affinity of R5020 as tracer. A digest of the protocol: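 The R5020 standard is defined as 100%, and binding of other ligands is expressed as a percentage relative to it.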

In assay [2] the target is T2, Mineralocorticoid receptor (Rattus norvegicus) (UniProt P22199).
T2 sequence (whole entry): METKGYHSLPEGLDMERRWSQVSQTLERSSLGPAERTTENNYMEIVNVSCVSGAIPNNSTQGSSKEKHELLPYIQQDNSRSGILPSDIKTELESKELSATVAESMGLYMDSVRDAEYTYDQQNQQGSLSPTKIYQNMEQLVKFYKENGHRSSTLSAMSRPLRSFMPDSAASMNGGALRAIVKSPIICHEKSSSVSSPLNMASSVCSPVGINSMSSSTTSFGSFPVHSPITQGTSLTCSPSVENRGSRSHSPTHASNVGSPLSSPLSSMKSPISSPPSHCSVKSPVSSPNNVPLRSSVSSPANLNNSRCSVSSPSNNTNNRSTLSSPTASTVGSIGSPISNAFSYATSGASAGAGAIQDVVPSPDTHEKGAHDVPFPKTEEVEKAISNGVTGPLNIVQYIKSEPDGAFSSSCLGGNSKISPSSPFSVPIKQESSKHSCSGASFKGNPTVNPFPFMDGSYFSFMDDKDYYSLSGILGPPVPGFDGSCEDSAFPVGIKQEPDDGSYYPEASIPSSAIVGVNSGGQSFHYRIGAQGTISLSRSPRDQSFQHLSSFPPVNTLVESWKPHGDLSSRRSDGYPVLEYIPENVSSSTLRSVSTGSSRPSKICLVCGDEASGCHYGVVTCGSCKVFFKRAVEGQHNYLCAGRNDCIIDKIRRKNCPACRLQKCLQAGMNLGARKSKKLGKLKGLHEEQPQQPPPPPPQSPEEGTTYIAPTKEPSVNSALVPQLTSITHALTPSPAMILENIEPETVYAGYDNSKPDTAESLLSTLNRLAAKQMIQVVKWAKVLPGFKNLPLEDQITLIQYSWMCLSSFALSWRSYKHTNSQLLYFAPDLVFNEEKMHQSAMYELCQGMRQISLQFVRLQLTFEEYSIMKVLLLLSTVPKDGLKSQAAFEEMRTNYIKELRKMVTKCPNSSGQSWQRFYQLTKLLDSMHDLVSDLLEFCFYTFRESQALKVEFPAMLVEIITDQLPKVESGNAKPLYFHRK
Nature of the assay: Relative binding affinity for the rat kidney mineralocorticoid receptor (MR) relative to the affinity of aldosterone as tracer.

`CC(=O)[C@@]12OC(C)(c3ccc(N=[N+]=[N-])cc3)O[C@@H]1CC1C3CCC4=CC(=O)CC[C@]4(C)C3CC[C@@]12C` (stereo in doubt; 7) yielded a relative binding affinity (RBA) in assay [1] of 0.18.

For the compound `CC(=O)[C@@]12OC(C)(c3ccc(I)cc3)O[C@@H]1CC1C3CCC4=CC(=O)CC[C@]4(C)C3CC[C@@]12C` (some centres undefined), the relative binding affinity (RBA) in assay [1] turned out to be 25; in assay [2], 0.13.

In the case of `CC(=O)[C@@]12OC(C)(c3ccc(C(=O)c4ccccc4)cc3)O[C@@H]1CC1C3CCC4=CC(=O)CC[C@]4(C)C3CC[C@@]12C` (some centres undefined), the relative binding affinity (RBA) was 6.6 in assay [1] and less than 0.003 in assay [2].

For the compound `CC(=O)[C@@]12OC(C)(c3ccc(N=[N+]=[N-])cc3)O[C@@H]1CC1C3CCC4=CC(=O)CC[C@]4(C)C3CC[C@@]12C` (stereo in doubt; 6), the relative binding affinity (RBA) in assay [1] came out at 15; in assay [2] it was 0.13.

On to `CC(=O)[C@@]12OC(C)(c3c(F)c(F)c(F)c(F)c3F)O[C@@H]1CC1C3CCC4=CC(=O)CC[C@]4(C)C3CC[C@@]12C` (some centres undefined), for which the relative binding affinity (RBA) in assay [1] amounted to 20; in assay [2], 0.65.

`CC(=O)[C@@]12OC(C)(c3ccc(N)cc3)O[C@@H]1CC1C3CCC4=CC(=O)CC[C@]4(C)C3CC[C@@]12C` (some centres undefined) registered a relative binding affinity (RBA) in assay [1] of 0.01.

`CC(=O)[C@@]12OC(C)(c3ccco3)OC1CC1C3CCC4=CC(=O)CC[C@]4(C)C3CC[C@@]12C` (some centres undefined): in assay [1], the relative binding affinity (RBA) was 5.5.

Turning to `CC(=O)[C@@]12OC(C)(c3ccc(F)cc3)O[C@@H]1CC1C3CCC4=CC(=O)CC[C@]4(C)C3CC[C@@]12C` (stereo in doubt; 11), the relative binding affinity (RBA) in assay [1] was found to be 0.56.

On to `CC(=O)[C@@]12OC(C)(c3c(F)c(F)c(N=[N+]=[N-])c(F)c3F)O[C@@H]1CC1C3CCC4=CC(=O)CC[C@]4(C)C3CC[C@@]12C` (some centres undefined), for which the relative binding affinity (RBA) was found to be 14 in assay [1] and 0.95 in assay [2].

`CC(=O)[C@H]1CC[C@H]2[C@@H]3CCC4=CC(=O)CC[C@]4(C)[C@H]3CC[C@]12C` returned a relative binding affinity (RBA) in assay [1] of 13.

Turning to `CC(=O)[C@@]12OC(C)(c3ccc(F)cc3)O[C@@H]1CC1C3CCC4=CC(=O)CC[C@]4(C)C3CC[C@@]12C` (stereo in doubt; 10), the relative binding affinity (RBA) in assay [1] is 53; in assay [2], 6.

For the compound `CC(=O)[C@@]12OC(C)(c3ccccc3)O[C@@H]1C[C@H]1[C@@H]3CCC4=CC(=O)CC[C@]4(C)[C@H]3CC[C@@]12C` (stereo in doubt; 16), the relative binding affinity (RBA) in assay [1] amounted to 16; in assay [2], 1.6.

As to `CC(=O)[C@@]12OC(C)(c3ccc(N=C=S)cc3)O[C@@H]1CC1C3CCC4=CC(=O)CC[C@]4(C)C3CC[C@@]12C` (some centres undefined), the relative binding affinity (RBA) worked out at 1.3 in assay [1] and 0.09 in assay [2].

On to `CC(=O)[C@@]12OC(C)(C)O[C@@H]1C[C@H]1[C@@H]3CCC4=CC(=O)CC[C@]4(C)[C@H]3CC[C@@]12C`, for which the relative binding affinity (RBA) in assay [1] came out at 2.

For `CC(=O)[C@@]12OC(C)(c3ccccc3)O[C@@H]1C[C@H]1[C@@H]3CCC4=CC(=O)CC[C@]4(C)[C@H]3CC[C@@]12C` (stereo in doubt; 17), the relative binding affinity (RBA) in assay [1] amounted to 1.2.

`CC(=O)[C@@]12OC(C)(c3ccc(N=[N+]=[N-])c(I)c3)O[C@@H]1CC1C3CCC4=CC(=O)CC[C@]4(C)C3CC[C@@]12C` (some centres undefined) gave a relative binding affinity (RBA) in assay [1] of 2.9.
